Screening data deposited in PubChem by several laboratories.
CAL PDZ FP-1 = blocks peptide binding to the human CAL PDZ domain; Q9HD26; purified CAL PDZ, TMR-peptide fluorescence polarization, 1 h; inhibition, % at 24.9 µM; 0.92% of 300,000 active; AID 602252;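 active means mean inhibition of at least 30% with at least half of replicates also reaching 30%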;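 further: 0% = DMSO neutral control and 100% = excess unlabeled competitor peptide PRC23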
SR-BI uptake up = activators of SR-BI mediated HDL lipid uptake; 0.096% of 320,000 active; CHO ldlA[mSR-BI] cells, DiI-HDL uptake fluorescence, 3 h; 100 = double the neutral-control signal; AID 504775; activation, % at 12.5 µM;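 active means mean replicate activation of at least 60% and every replicate at or above 60%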;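 further: 0% = median plate neutral-control signal and 100% = twice that signal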
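system = CHO ldlA[mSR-BI] cells, LDL receptor-null, SR-BI overexpressing | medium = Ham's F12 with 0.5% BSA, HEPES 25 mM, pH 7.4 | probe or stimulus = DiI-HDL 10 µg/mL | compound dosing = single-point compound dose | incubation = compound exposure 3 h, 37 °C | technique = DiI fluorescence, bottom read | read-out = cell-associated DiI fluorescence as measure of HDL uptake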
CAL PDZ FP-2 = inhibitors of human CAL PDZ peptide binding. purified CAL PDZ, TMR-peptide fluorescence polarization, 1 h. inhibition, % at 20 µM. 0.02% of 330,000 active. AID 504414;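 active means highest replicate inhibition of at least 40%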;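 further: plate controls were DMSO neutral control wells for no effect and unlabeled competitor peptide control wells for full effect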
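Material: tagged CAL PDZ protein CerCALP, purified; buffer or medium: sodium phosphate/NaCl buffer pH 7.4 with TCEP, IgG, Thesit; also added: fluorescent TMR peptide probe; schedule: 1 h incubation at room temperature before polarization reading; technique: fluorescence polarization from S- and P-plane intensities, G-factor corrected; control set: unlabelled peptide and DMSO controls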
SR-BI DiI inh = mouse SR-BI HDL lipid transfer inhibition | Q61009 | ldlA[mSR-BI] CHO cells, DiI-HDL uptake fluorescence, 3 h | inhibition, % at 12.5 µM | 0.96% of 320,000 active | AID 488896;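 active means mean replicate inhibition of at least 70% and a set share of replicates each scoring 70 or more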;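 further: 0% = median of neutral control wells and 100% = median of positive control wells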
ATG4B inh = ATG4B (human) cysteine protease inhibition. Q9Y4P1. ATG4B cleavage of LC3-PLA2, NBD-HPC fluorescence, 1 h. inhibition, % at 8.33 µM. 0.51% of 340,000 active. AID 504462; in the data active means inhibition above about 40%
Target sequence (Q9Y4P1 whole entry, looked up): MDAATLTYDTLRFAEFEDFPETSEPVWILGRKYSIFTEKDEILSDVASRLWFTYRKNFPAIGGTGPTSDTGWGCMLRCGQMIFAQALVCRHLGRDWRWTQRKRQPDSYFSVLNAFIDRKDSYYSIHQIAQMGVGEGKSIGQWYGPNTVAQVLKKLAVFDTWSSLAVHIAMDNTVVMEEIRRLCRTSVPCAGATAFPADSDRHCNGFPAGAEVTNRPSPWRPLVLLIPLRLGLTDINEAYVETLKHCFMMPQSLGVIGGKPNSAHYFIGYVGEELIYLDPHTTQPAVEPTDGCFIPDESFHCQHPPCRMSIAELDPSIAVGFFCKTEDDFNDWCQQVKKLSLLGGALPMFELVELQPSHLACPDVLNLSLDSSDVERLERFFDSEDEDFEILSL
* hit, by the source's call; · = no result given. An excerpt weighted towards active compounds, which were near 2.3% of everything screened.

SMILES | CAL PDZ FP-1 | SR-BI uptake up | CAL PDZ FP-2 | SR-BI DiI inh | ATG4B inh
O=C(NNC(=O)c1ccc(NC(=O)C2CC2)cc1)c1ccc(F)cc1 | -2 | 5 | -1 | -5 | -4
Cc1cc(NC(=O)/C=C/c2cccc(F)c2)n(-c2nc3ccccc3[nH]2)n1 | 0 | -95 | -1 | 95* | -10
COc1cc2c(cc1NC(=O)CCCCCN1C(=O)CCC1=O)oc1ccccc12 | -2 | -85 | 0 | 85* | -13
Cc1[nH]n(-c2ccccc2)c(=O)c1/C=N/NC(=O)c1cccc([N+](=O)[O-])c1 | -4 | -112 | 0 | 112* | -9
CC(=O)OCC(=O)C1(O)CCC2C3CC(F)C4=CC(=O)CCC4(C)C3C(O)CC21C (stereo not given) | 86* | 16 | 1 | -16 | -4
O=C(O)c1cc2cc(Oc3ccccc3)ccc2[nH]1 | -2 | 24 | -1 | -24 | -8
COc1ccc(C(=O)c2c(-c3ccc(OC)cc3)oc3ccc(-c4cc(OC)c(OC)c(OC)c4)cc23)cc1 | -1 | -73 | 0 | 73* | -4
CN(C(=O)c1ccc(NC(=O)C2CCCN(C(=O)OC(C)(C)C)C2)cc1)C1CCC1 (stereo not given) | -2 | -23 | -1 | 23 | -15
CC(C)[C@H](NC(=O)OC(C)(C)C)C(=O)N/N=C/c1ccc2nccnc2c1 | 70* | 0 | -1 | 0 | -7
COC(=O)[C@]1(CC(C)C)N[C@H](c2ccc(SC3CCCCC3)c(OC)c2)[C@@H]2C(=O)N(C)C(=O)[C@@H]21 | -1 | -75 | -1 | 75* | -6
O=C(c1cc2nc(-c3ccc(F)cc3)cc(C(F)(F)F)n2n1)N1CCCCC1c1cccnc1 (stereo not given) | -5 | -82 | -5 | 82* | -6
CS(=O)(=O)N(Cc1ccccc1)c1ccc(C(=O)N2CCN(c3cccc(Cl)c3)CC2)cc1 | -2 | -48 | · | 48 | 56*
O=C(O)CSc1nnc(-c2ccc(Cl)cc2Cl)n1-c1ccc(Cl)cc1 | 2 | -6 | · | 6 | 4
CC1=NN2C(=N)/C(=C\c3ccc(SCc4ccccc4)o3)C(=O)N=C2S1 | 55* | 31 | -1 | -31 | -6
CCOC(=O)/C(C#N)=C1/SC(CC)C(=O)N1c1ccc(C)cc1 (stereo not given) | 56* | -7 | 0 | 7 | -5
Cc1ccc(C)c(-c2cc(C(=O)Nc3cccnc3)c3ccccc3n2)c1 | -4 | -28 | -3 | 28 | -7
COc1ccc(CN2CCOCC2)cc1OC | 0 | 10 | 0 | -10 | -3
Cn1cc([C@@H]2C[C@H]3CN(C4CCCC4)C(=O)[C@]34CCCN24)c(-c2ccccc2)n1 | -3 | 11 | 0 | -11 | -10
CCOC(=O)c1cc(C(=O)Nc2sc3c(c2C#N)CCCC3)nn1C | -2 | -76 | -3 | 76* | -4
O=C1CCC/C(=N/Nc2ccc(Cl)cc2)C1 | · | -80 | 1 | 80* | 2
Cc1onc(-c2ccccc2)c1C(=O)NNC(=O)c1ccccc1Br | 2 | 1 | 0 | -1 | 6
O=C1NCCCCC1NS(=O)(=O)c1ccc(F)c(F)c1 (stereo not given) | 110* | 9 | -1 | -9 | 6
Cc1noc(C)c1COc1ccc(C(=O)OCC(=O)NCCN2C(=O)CSC2=O)cc1 | 22 | -17 | -1 | 17 | -6
O=C(C1CC(=O)N(c2ccc3c(c2)OCCO3)C1)N1CCN(c2ccccc2O)CC1 (stereo not given) | -7 | 7 | 0 | -7 | -2
COc1cc2c(cc1NC(=O)CSc1ccc(C)cc1)oc1ccccc12 | -5 | -46 | · | 46 | 19
SMILES | CAL PDZ FP-1 | SR-BI uptake up | CAL PDZ FP-2 | SR-BI DiI inh | ATG4B inh
O=C(NCc1ccccn1)NC12CC3CC(CC(C3)C1)C2 | 76* | 6 | 0 | -6 | -11
COc1ccc(C(=O)CSc2nnc(CNC(=O)c3ccccc3)o2)cc1 | 52* | 1 | 0 | -1 | -6
Cc1cccc(NC(=O)CS(=O)(=O)c2c[nH]c3ccccc23)c1C | 55* | -2 | -2 | 2 | -11
CCc1ccc(C(=O)NNC(=O)c2c(CC)noc2C)cc1 | 60* | -1 | 0 | 1 | 3
COc1cccc(Nc2nc(-c3cccs3)nc3ccccc23)c1 | -2 | -69 | -2 | 69 | 3
Cc1ccc(CNC(=O)Nc2ccccc2)cc1 | 1 | 8 | 0 | -8 | 5
OCCCNc1nc(-c2ccc(Cl)cc2)nc2ccccc12 | -4 | -50 | -2 | 50 | 3
Cc1ccc(-c2nn(C)c(=O)c3ccccc23)cc1CN1CCCCC1 | 47* | -10 | -1 | 10 | -2
CSCCC(NC(N)=O)C(=O)Nc1cccc(C#N)c1 (stereo not given) | 4 | 4 | -2 | -4 | -6
COc1cc(/C=C/C(=O)Nc2ccc(S(=O)(=O)Nc3onc(C)c3C)cc2)cc(OC)c1OC | · | -5 | -4 | 5 | -9
O=C1NCCOC(=O)[C@H](Cc2ccc(F)cc2)C/C=C\C[C@H]1CC(=O)N(CCO)Cc1ccccc1 | 0 | -4 | 0 | 4 | -9
CCCC(C(=O)NC1CCCC1)N(Cc1ccccc1Cl)C(=O)c1snc(C(N)=O)c1N (stereo not given) | -1 | 7 | -3 | -7 | 3
CC1CCN(CCC(=O)N/N=C/c2ccc([N+](=O)[O-])cc2)CC1 | 163* | 36 | 1 | -36 | -2
Cc1cc(Cl)ccc1NC(=S)N1CCN(C(=O)c2ccco2)CC1 | 2 | 4 | 0 | -4 | -1
CC1CCN(c2oc(-c3ccco3)nc2S(=O)(=O)c2ccccc2)CC1 | · | 13 | 0 | -13 | 7
COc1ccc(-c2sc3ccc(N4CCOCC4)cc3c2C#Cc2ccsc2)cc1 | -1 | -90 | -1 | 90* | 10
CN1CCN(C(=O)C2CCN(c3ncnc4c3nc3n4CCCCC3)CC2)CC1 | -1 | 6 | -4 | -6 | 10
CCOC(=O)/C=c1\s/c(=C\c2c(OCC)ccc3ccccc23)c(=O)n1CC(=O)NCC1CCCO1 (stereo not given) | -6 | -91 | · | 91* | -5
COc1cccc(NC(=O)N2CCN(c3nc(-c4cccc(OC)c4)cs3)CC2)c1 | 1 | · | 2 | · | -12
COc1ccc2c(c1)CCc1sc(NC(=O)c3ccco3)nc1-2 | · | -20 | -1 | 20 | 1
O=C(COC(=O)c1ccc2c(c1)S(=O)(=O)c1ccccc1C2=O)NC1CC1 | · | -11 | -3 | 11 | -9
Cc1ccnc(Nc2nc(-c3ccc(O)cc3)cs2)c1 | -3 | -25 | 1 | 25 | -19
Cc1ccsc1/C=N/NC(=O)c1nnn(-c2nonc2N)c1-c1ccccc1 | -3 | -52 | -1 | 52 | -23
CCc1nnc(NC(=O)CN2CCN(Cc3ccccc3C)CC2)s1 | 0 | 7 | 1 | -7 | -5
Cc1nnc(SC(C)C(=O)Nc2ccc3ccccc3c2)n1C (stereo not given) | · | 32 | -1 | -32 | -8
CCOC(=O)C1CCCN(C(=O)c2cc(-c3ccc(F)cc3)nc3ccccc23)C1 (stereo not given) | 0 | -70 | -1 | 70* | -7
CCn1nc(C(=O)N2CCN(Cc3nc4ccccc4s3)CC2)c2ccccc2c1=O | -1 | -13 | 1 | 13 | -2
